Measurements published in ChEMBL document CHEMBL1127020, “3-Quinolinecarboxamides. A series of novel orally-active antiherpetic agents” (1993).
Values after ≈ are worked out from the molar mass of the structure shown. Active and inactive are the calls of the source. No cut-off for these calls is given here.

Key:
[1] = tested on: Human alphaherpesvirus 2; experiment: (§1) Minimum effective dose against herpes simplex virus-2 (HSV-2) by oral administration in female mice.; type: functional; conditions: Human alphaherpesvirus 2, po; read-out: MED
[2] = tested on: Human alphaherpesvirus 2; experiment: In vitro maximum tolerated level against herpes simplex virus-2 (HSV-2) by plaque-reduction assay in vero cells; type: functional
[3] = tested on: Human alphaherpesvirus 2; experiment: (§2) In vitro minimum inhibitory concentration against herpes simplex virus-2 (HSV-2) by plaque-reduction assay in vero cells; type: functional
[4] = tested on: Human alphaherpesvirus 2; experiment: In vivo maximum tolerated dose against herpes simplex virus-2 (HSV-2) by oral administration in female mice; type: functional
[5] = tested on: Vero; experiment: Tested in vitro for minimum inhibitory concentration against herpes simplex virus-1 (HSV-1) KOS strain by plaque-reduction assay in vero cells; type: functional; conditions: Chlorocebus sabaeus
Procedure, shortened: (§3)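 Vero monolayers (2 days old, confluent; Hank's MEM + 5% inactivated FCS, 37 °C, 2% CO2) infected with ~80 PFU; after 1-h adsorption, overlay of M199/5% FCS with 1:150 human immune serum globulin plus serial 2-fold compound dilutions (1:200 from DMSO). 3 d incubation, glutaraldehyde fix, crystal violet stain, plaque count. MIC = lowest concentration giving 50% plaque reduction; mean of ≥2 experiments.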

[6] = tested on: Vero; experiment: Tested in vitro for minimum inhibitory concentration against herpes simplex virus-1 (HSV-1) F strain by plaque-reduction assay in vero cells; type: functional; conditions: Chlorocebus sabaeus; procedure, shortened: as §3
[7] = tested on: Vero; experiment: Tested in vitro for minimum inhibitory concentration against herpes simplex virus-2 (HSV-2) curtis strain by plaque-reduction assay in vero cells; type: functional; conditions: Chlorocebus sabaeus; procedure, shortened: as §3
[8] = tested on: Vero; experiment: Tested in vitro for minimum inhibitory concentration against herpes simplex virus-1 (HSV-1) 1142 strain by plaque-reduction assay in vero cells; type: functional; conditions: Chlorocebus sabaeus; procedure, shortened: as §3
[9] = tested on: Vero; experiment: Tested in vitro for minimum inhibitory concentration against herpes simplex virus-2 (HSV-2) 2115 strain by plaque-reduction assay in vero cells; type: functional; conditions: Chlorocebus sabaeus; procedure, shortened: as §3
[10] = tested on: Vero; experiment: Tested in vitro for minimum inhibitory concentration against herpes simplex virus-2 (HSV-2) 2011 strain by plaque-reduction assay in vero cells; conditions: Chlorocebus sabaeus
[11] = tested on: Vero; experiment: Tested in vitro for minimum inhibitory concentration against herpes simplex virus-1 (HSV-1) 2992 strain by plaque-reduction assay in vero cells; type: functional; conditions: Chlorocebus sabaeus; procedure, shortened: as §3
[12] = tested on: Vero; experiment: Tested in vitro for minimum inhibitory concentration against herpes simplex virus-1 (HSV-1) KOS, ACG strain by plaque-reduction assay in vero cells; type: functional; conditions: Chlorocebus sabaeus; procedure, shortened: as §3
[13] = tested on: Vero; experiment: as §2; type: functional, cell-based; conditions: Chlorocebus sabaeus; procedure, shortened: as §3
[14] = tested on: Mus musculus; experiment: Tested in vivo for minimum effective dose against herpes simplex virus-2 (HSV-2) by oral administration in female mice;not active; type: functional, organism-based
Procedure, shortened: (§4)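 Swiss female ICR mice (13–15 g) infected intravaginally with HSV-2 (Curtis) at a dose set for 80% mortality. Compound suspended in 1% gum tragacanth/2% Tween 80, given intragastrically at serial 2-fold doses, 20 mice per dose, 2 h before infection then twice daily for 5 d. Mortality followed 14 d; MED = lowest dose with survival differing from placebo (Mantel-Cox, Breslow).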

[15] = tested on: Vero; experiment: Tested in vitro for minimum inhibitory concentration against herpes simplex virus-2 (HSV-2) 2011 strain by plaque-reduction assay in vero cells; type: functional; conditions: Chlorocebus sabaeus; procedure, shortened: as §3
[16] = tested on: Human alphaherpesvirus 2; experiment: as §2; type: functional, organism-based; procedure, shortened: as §3
[17] = tested on: Human alphaherpesvirus 2; experiment: as §1; type: functional, organism-based; procedure, shortened: as §4
[18] = tested on: Vero; experiment: Tested in vitro for minimum inhibitory concentration against herpes simplex virus-2 (HSV-2) by plaque-reduction assay in vero cells; not active; type: functional, cell-based; conditions: Chlorocebus sabaeus; procedure, shortened: as §3

## CCn1cc(C(=O)NC)c(=O)c2ccc(-c3ccncc3)cc21
[1]
  minimal effective dose: 50 mg/kg
[2]
  MTL: >25 µg/mL
[3]
  MIC: 9 µg/mL (≈ 29.3 µM)
[4]
  MTD: 50 mg/kg

## NC(=O)c1cn(-c2ccncc2)c2cc(-c3ccncc3)ccc2c1=O
[1]
  minimal effective dose: 75 mg/kg
[2]
  MTL: >200 µg/mL
[3]
  MIC: 7.2 µg/mL (≈ 21 µM)
[4]
  MTD: 75 mg/kg

## NC(=O)c1cn(-c2ccc(F)cc2)c2cc(-c3ccncc3)ccc2c1=O
[5]
  MIC: 0.23 µg/mL (≈ 0.64 µM)
[6]
  MIC: 0.13 µg/mL (≈ 0.362 µM)
[7]
  MIC: 0.24 µg/mL (≈ 0.668 µM)
[1]
  minimal effective dose: 25 mg/kg
[8]
  MIC: 0.18 µg/mL (≈ 0.501 µM)
[2]
  MTL: 6.25 µg/mL
[9]
  MIC: 0.13 µg/mL (≈ 0.362 µM)
[3]
  MIC: 0.24 µg/mL (≈ 0.668 µM)
[10]
  MIC: 0.15 µg/mL (≈ 0.417 µM)
[11]
  MIC: 0.24 µg/mL (≈ 0.668 µM)
[12]
  MIC: 0.32 µg/mL (≈ 0.89 µM)
[4]
  MTD: 50 mg/kg

## NC(=O)c1cn(-c2cccc(F)c2)c2cc(-c3ccncc3)ccc2c1=O
[1]
  minimal effective dose: 50 mg/kg
[2]
  MTL: >25 µg/mL
[3]
  MIC: 0.71 µg/mL (≈ 1.98 µM)
[4]
  MTD: 50 mg/kg

## NC(=O)c1cn(-c2ccc(F)cc2)c2cc(-c3cc[n+]([O-])cc3)ccc2c1=O
[1]
  minimal effective dose: 25 mg/kg
[2]
  MTL: >12.5 µg/mL
[13]
  MIC: inactive
[4]
  MTD: 100 mg/kg

## CCn1c(=O)c(C(N)=O)c(O)c2ccc(-c3ccncc3)cc21
[1]
  minimal effective dose: 100 mg/kg
[2]
  MTL: 6.25 µg/mL
[3]
  MIC: 2.1 µg/mL (≈ 6.79 µM)
[4]
  MTD: 100 mg/kg

## CCn1cc(C(=O)NNC)c(=O)c2ccc(-c3ccncc3)cc21
[2]
  MTL: 25 µg/mL
[13]
  MIC: inactive

## CCn1cc(C(N)=O)c(=O)c2ccc(-c3ccncc3)cc21
[1]
  minimal effective dose: 50 mg/kg
[2]
  MTL: 12.5 µg/mL
[3]
  MIC: 6.5 µg/mL (≈ 22.2 µM)
[4]
  MTD: 50 mg/kg

## NC(=O)c1cn(-c2ccc(Cl)c(Cl)c2)c2cc(-c3ccncc3)ccc2c1=O
[1]
  minimal effective dose: 50 mg/kg
[2]
  MTL: >100 µg/mL
[3]
  MIC: 0.52 µg/mL (≈ 1.27 µM)
[4]
  MTD: 100 mg/kg

## CCn1cc(C(=O)NN)c(=O)c2ccc(-c3ccncc3)cc21
[14]
  MED: inactive
[2]
  MTL: 50 µg/mL
[3]
  MIC: 38 µg/mL (≈ 123 µM)
[4]
  MTD: 100 mg/kg

## NC(=O)c1cn(-c2ccc(Cl)cc2)c2cc(-c3ccncc3)ccc2c1=O
[1]
  minimal effective dose: 50 mg/kg
[2]
  MTL: >25 µg/mL
[3]
  MIC: 0.4 µg/mL (≈ 1.06 µM)
[4]
  MTD: 100 mg/kg

## NC(=O)c1cn(-c2ccc(Br)cc2)c2cc(-c3ccncc3)ccc2c1=O
[1]
  minimal effective dose: 50 mg/kg
[2]
  MTL: >12.5 µg/mL
[3]
  MIC: 0.47 µg/mL (≈ 1.12 µM)
[4]
  MTD: 50 mg/kg

## Nc1nc2c(ncn2COCCO)c(=O)[nH]1 [ACYCLOVIR]
[5]
  MIC: 0.14 µg/mL (≈ 0.622 µM)
[6]
  MIC: 0.29 µg/mL (≈ 1.29 µM)
[7]
  MIC: 1.3 µg/mL (≈ 5.77 µM)
[1]
  minimal effective dose: 12 mg/kg
[8]
  MIC: 7.8 µg/mL (≈ 34.6 µM)
[2]
  MTL: >200 µg/mL
[9]
  MIC: 77 µg/mL (≈ 342 µM)
[3]
  MIC: 1.3 µg/mL (≈ 5.77 µM)
[11]
  MIC: 11 µg/mL (≈ 48.8 µM)
[12]
  MIC: 43 µg/mL (≈ 191 µM)
[15]
  MIC: 43 µg/mL (≈ 191 µM)
[4]
  MTD: >200 mg/kg

## CCn1cc(C(=O)NO)c(=O)c2ccc(-c3ccncc3)cc21
[14]
  MED: inactive
[2]
  MTL: 25 µg/mL
[3]
  MIC: 6.8 µg/mL (≈ 22 µM)
[4]
  MTD: 100 mg/kg

## NC(=O)c1cn(-c2ccccc2F)c2cc(-c3ccncc3)ccc2c1=O
[16]
  MIC: inactive
[2]
  MTL: 1.6 µg/mL
[4]
  MTD: 100 mg/kg
[17]
  MED: inactive

## NC(=O)c1c(N)n(-c2ccc(F)cc2)c2cc(-c3ccncc3)ccc2c1=O
[1]
  minimal effective dose: 50 mg/kg
[2]
  MTL: >100 µg/mL
[3]
  MIC: 0.33 µg/mL (≈ 0.881 µM)
[4]
  MTD: 50 mg/kg

## CCn1cc(C(=O)N(C)O)c(=O)c2ccc(-c3ccncc3)cc21
[2]
  MTL: 50 µg/mL
[18]
  MIC: inactive

## Cc1ccc(-n2cc(C(N)=O)c(=O)c3ccc(-c4ccncc4)cc32)cc1
[2]
  MTL: >25 µg/mL
[3]
  MIC: 0.63 µg/mL (≈ 1.77 µM)
[4]
  MTD: 50 mg/kg
[17]
  MED: inactive

## NC(=O)c1cn(-c2ccccc2)c2cc(-c3ccncc3)ccc2c1=O
[1]
  minimal effective dose: 25 mg/kg
[2]
  MTL: 6.25 µg/mL
[3]
  MIC: 0.78 µg/mL (≈ 2.28 µM)
[4]
  MTD: 50 mg/kg
